Screens as filed in PubChem.
Apaf1 activ – human Apaf-1 activation. O14727. Apaf-1 apoptosome caspase-3 activation, DEVD-Rh110 fluorescence; stronger effect = lower value. activity change, negative = activation, % at 20 µM. 0.31% of 330,000 active;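 active = activity change at or below -40% at 20 µM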
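Material: biochemical Apaf-1 apoptosome reconstitution; Medium: 20 mM HEPES buffer, pH 7.5, containing CHAPS and BSA; Reagent: dATP, cytochrome c, and (Z-DEVD)2-Rh110 caspase-3 substrate; Times: 30 min preincubation, 50 min reaction, room temperature; Signal: Rh110 fluorescence, excitation 480 nm, emission 540 nm; Measure: Caspase-3 activity via Apaf-1.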
Rh110 act interf – interferes with Rh110 fluorescence, flagging false Apaf-1 activators; shares compounds with Apaf1 activ; Rh110 fluorescence interference, quenched caspase reaction, Ex480/Em540; fluorescence interference (activity change), % at 20 µM, hits read low; 980 tested, under 10 active; AID 504616;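 active = mean activity change at or below -40% when tested at 20 µM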
Apaf-1 act conf – confirmation of human Apaf-1 activators | AID 504617 | shares compounds with Apaf1 activ | activity change, negative = activation, % at 20 µM | reconstituted apoptosome caspase-3 activity, DEVD-Rh110 fluorescence; stronger effect = lower value | 5% of 980 active;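 active = mean activity change at or below -40%, meaning activation of 40% or more, at 20 µM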
Numbers without * were called inactive. Not all results are given here.

SMILES | Apaf1 activ | others
Fc1ccc(C(OCCN2CCN(CCCc3ccccc3)CC2)c2ccc(F)cc2)cc1 | 56
CCC(C)NC(=O)c1c(N)n(Cc2ccc3c(c2)OCO3)c2nc3ccccc3nc12 (stereo unspecified) | 96
COC(=O)C1=C(c2ccc(Cl)c(C(F)(F)F)c2)C[C@@H]2CC[C@H]1N2C(=O)NCCOc1ccc(OC)cc1 | 40
O=[N+]([O-])c1ccc(N2CCCNCC2)c2ncccc12 | 45
Nc1c(C(=O)OCC2CCCO2)c2nc3ccccc3nc2n1Cc1cccs1 (stereo unspecified) | 56
CC[C@@H]1C(=O)OC[C@@H]1Cc1cncn1C | 0
COCCNC(=O)c1c(NC(=O)c2ccco2)n(Cc2ccccc2)c2nc3ccccc3nc12 | 53
CN(C)[C@@H]1C(=O)C(C(N)=O)=C(O)[C@@]2(O)C(=O)C3=C(O)c4c(O)cccc4[C@@](C)(O)C3[C@H](O)C12 (stereo partly specified) | -2
COCCCn1c(N)c(C(=O)NCc2ccco2)c2nc3ccccc3nc21 | 95
CN1CCc2cc3c(c4c2C1Cc1ccccc1-4)OCO3 (stereo unspecified) | 91
N#Cc1ccc(/C=C/C(=O)O)cc1 | -499* | Rh110 act interf=9;Apaf-1 act conf=9
Cc1c2ccncc2c(C)c2c1[nH]c1ccccc12 | 67
COc1ccc2c(c1)NP(=S)(Oc1ccccc1)N2 (stereo unspecified) | 50
O=C1N(CN2CCOCC2)c2ccccc2C1(O)c1c[nH]c2ccccc12 (stereo unspecified) | -80* | Rh110 act interf=9;Apaf-1 act conf=9
Cn1ncnc2c(=O)n(C)c(=O)nc1-2 | 99
CCCCOP(=O)(CN1CCOCC1)OCCCC | -278* | Rh110 act interf=2;Apaf-1 act conf=7
Clc1ccc(C(c2ccc(Cl)cc2)n2cc[n+](CC(OCc3ccc(Cl)cc3Cl)c3ccc(Cl)cc3Cl)c2)cc1 (stereo unspecified) | 89
Nc1c(C(=O)NC2CCCC2)c2nc3ccccc3nc2n1CC1CCCO1 (stereo unspecified) | 94
Cc1ccc(C[n+]2c(-c3ccc(C)cc3)cc(-c3ccc(C)cc3)cc2-c2ccc(C)cc2)cc1 | 79
Nc1c(C(=O)OCc2ccccc2)c2nc3ccccc3nc2n1Cc1cccs1 | 86
CCN(CCO)c1ccc(N=Cc2c(O)n(C)c(=S)[nH]c2=O)cc1 | 51
CCCOC(=O)c1ccc(-[n+]2c(-c3ccccc3)cc(-c3ccccc3)cc2-c2ccccc2)cc1 | 47
CCOC(=O)C(O)(c1ccc(N(C)C(=O)c2ccc(Cl)c(Cl)c2)cc1)C(F)(F)F (stereo unspecified) | -190* | Rh110 act interf=-2;Apaf-1 act conf=23
Cc1c(C(=O)Nc2ccccc2)cc(-c2ccccc2)n1CCCN1CCOCC1 | -201* | Rh110 act interf=-2;Apaf-1 act conf=10
COCCCn1c(N)c(C(=O)OC(C)COC)c2nc3ccccc3nc21 (stereo unspecified) | 74
